These results are taken from ChEMBL document CHEMBL2346523, “Synthesis and in vitro and in vivo characterization of highly β1-selective β-adrenoceptor partial agonists” (J Med Chem, 2013).

Active and inactive are the calls of the source. No cut-off for these calls is given here. Bounds are passed on as bounds.

As usually defined, the EC50 is the concentration that produces a half-maximal response.

In assay [1] the target is T1, Beta-1 adrenergic receptor (Homo sapiens, UniProt P08588). Kind of assay: Displacement of [3H]-CGP12177 from human beta1 adrenoceptor expressed in CHOK1 cells after 2 hrs by scintillation counting analysis. The format is cell-based, CHO-K1. A general note: In a radioligand displacement assay an active substance lowers the binding of a labelled ligand.
T1 sequence (P08588 whole entry): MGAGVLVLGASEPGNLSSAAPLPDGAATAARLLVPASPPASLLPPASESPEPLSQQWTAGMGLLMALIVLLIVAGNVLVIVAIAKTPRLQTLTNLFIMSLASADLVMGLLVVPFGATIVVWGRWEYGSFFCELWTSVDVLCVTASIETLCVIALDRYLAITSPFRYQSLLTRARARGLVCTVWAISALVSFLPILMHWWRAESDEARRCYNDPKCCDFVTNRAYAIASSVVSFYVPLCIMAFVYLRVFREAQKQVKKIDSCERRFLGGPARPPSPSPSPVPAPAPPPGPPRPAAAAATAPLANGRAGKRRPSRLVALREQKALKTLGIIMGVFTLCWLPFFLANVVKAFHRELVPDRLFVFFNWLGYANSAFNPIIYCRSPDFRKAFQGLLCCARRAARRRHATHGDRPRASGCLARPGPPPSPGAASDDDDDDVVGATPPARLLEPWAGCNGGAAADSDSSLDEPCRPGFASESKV
The next assay concerns CHO-K1. Kind of assay: Selectivity ratio of Kd for human beta1 adrenoceptor expressed in CHOK1 cells by radioligand displacement assay to Kd for human beta2 adrenoceptor expressed in CHOK1 cells by radioligand displacement assay. It counts as cell-based. The procedure, abridged: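 Whole-cell 3H-CGP 12177 binding (0.73 nM) in confluent CHO-K1 cells expressing human β1 or β2, 2 h at 37 °C. Cells were washed with cold PBS and counted by scintillation. Nonspecific binding was defined with 10 μM propranolol. IC50 came from a one-site fit, converted to KD; […] KD ratio. Triplicate points.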

In assay [2] the target is T2, Beta-3 adrenergic receptor (Homo sapiens, UniProt P13945). Kind of assay: Agonist activity at human beta3 adrenoceptor expressed in CHOK1 cells assessed as induction of [3H]cAMP accumulation at 10 uM after 5 hrs relative to isoprenaline. The format is functional, cell-based. The settings on record: CHO-K1. The procedure, abridged:
(§1)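 CHO-K1 cells stably expressing human β3 (790 fmol/mg protein) were grown to confluence and prelabelled 2 h with 2 μCi/mL 3H-adenine. Cells then had 15 min in 1 mM IBMX, followed by ligand for 5 h. The reaction was stopped with HCl, and 3H-cAMP was isolated on Dowex/alumina columns. Responses are % of 10 μM isoprenaline. Mean ± SEM of separate experiments.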
Target sequence in this assay (P13945 whole entry, looked up): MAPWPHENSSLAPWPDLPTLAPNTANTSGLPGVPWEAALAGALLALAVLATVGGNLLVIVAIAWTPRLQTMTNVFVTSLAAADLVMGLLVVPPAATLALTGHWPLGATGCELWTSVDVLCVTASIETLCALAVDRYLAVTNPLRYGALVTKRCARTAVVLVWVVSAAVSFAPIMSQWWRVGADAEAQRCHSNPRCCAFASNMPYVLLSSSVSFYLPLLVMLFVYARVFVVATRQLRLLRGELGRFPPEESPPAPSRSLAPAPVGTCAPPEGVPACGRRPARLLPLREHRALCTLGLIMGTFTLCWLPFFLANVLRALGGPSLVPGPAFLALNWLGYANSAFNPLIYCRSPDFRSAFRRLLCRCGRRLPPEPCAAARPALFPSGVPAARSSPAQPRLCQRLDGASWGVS
A general note: cAMP levels reflect the balance of adenylyl cyclase and phosphodiesterase activity.

Assay [3] deals with T1, Beta-1 adrenergic receptor. Kind of assay: Partial agonist activity at human beta1 adrenoceptor expressed in CHOK1 cells assessed as induction of [3H]cAMP accumulation after 5 hrs. The format is functional, cell-based, CHO-K1.
Assay [4] addresses T2, Beta-3 adrenergic receptor. Kind of assay: Antagonist activity at human beta3 adrenoceptor expressed in CHOK1 cells assessed as inhibition of cimaterol-induced [3H]cAMP accumulation incubated for 15 mins prior to cimaterol induction measured after 5 hrs. The format is functional, cell-based, CHO-K1. The procedure, abridged:
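3H-cAMP accumulation in CHO-K1 cells stably expressing human β1, β2 or β3 adrenoceptors, prelabelled with 3H-adenine. Log KD was taken from the dose ratio shift, or by the Stephenson partial-agonist method when partial agonism was seen. Triplicates, on the same cell passage.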
Target sequence in this assay (P13945 whole entry): as the sequence (P13945 whole entry, looked up) above

Assay [5] concerns the target T1, Beta-1 adrenergic receptor. Kind of assay: Antagonist activity at human beta1 adrenoceptor expressed in CHOK1 cells assessed as inhibition of cimaterol-induced [3H]cAMP accumulation incubated for 15 mins prior to cimaterol induction measured after 5 hrs. It counts as functional, cell-based, CHO-K1.
The target of assay [6] is T3, Beta-2 adrenergic receptor (Homo sapiens, UniProt P07550). Kind of assay: Antagonist activity at human beta2 adrenoceptor expressed in CHOK1 cells assessed as inhibition of cimaterol-induced [3H]cAMP accumulation incubated for 15 mins prior to cimaterol induction measured after 5 hrs. The format is functional, cell-based, CHO-K1.
Target sequence in this assay (P07550 whole entry, the tested form may be a part): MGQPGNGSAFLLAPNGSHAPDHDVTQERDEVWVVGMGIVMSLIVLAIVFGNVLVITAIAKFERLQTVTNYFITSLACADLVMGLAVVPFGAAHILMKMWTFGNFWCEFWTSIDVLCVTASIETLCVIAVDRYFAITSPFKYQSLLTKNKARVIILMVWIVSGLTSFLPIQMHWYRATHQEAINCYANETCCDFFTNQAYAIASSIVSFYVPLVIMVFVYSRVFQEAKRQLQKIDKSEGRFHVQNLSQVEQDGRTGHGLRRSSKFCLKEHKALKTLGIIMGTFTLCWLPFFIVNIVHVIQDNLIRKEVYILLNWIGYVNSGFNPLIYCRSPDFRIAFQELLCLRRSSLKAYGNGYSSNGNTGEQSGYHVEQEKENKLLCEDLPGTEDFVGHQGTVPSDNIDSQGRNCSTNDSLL
The subject of assay [7] is Rattus norvegicus. Kind of assay: Agonist activity at beta2 adrenoceptor in conscious free moving Sprague-Dawley rat model assessed as effect on hindquarters response at 2 mg/kg, iv administered as bolus dose followed by 1 mg/kg/hr, iv administered as 90 mins infusion measured for 0.5 hrs to 25 hrs. The format is functional, organism-based. The procedure, abridged: (§2)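 Conscious, unrestrained adult male Sprague–Dawley rats (300–350 g) with an implanted Doppler probe, an aortic catheter for blood pressure and heart rate, and a jugular catheter for dosing; studied 24 h after catheterisation. Atropine methyl nitrate 1 mg/kg/h was infused throughout. Isoprenaline 3 min infusions (12, 40, 120 ng/kg/min) were given before and from 30 min after saline or HCl salt iv bolus plus infusion. Response = third-minute value minus pre-infusion steady state; hindquarters conductance derived from BP and Doppler shift; n = 4.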

In assay [8] the test system is Rattus norvegicus. Kind of assay: Partial agonist activity at beta1 adrenoceptor in conscious free moving Sprague-Dawley rat model assessed as inhibition of heart rate responses at 2 mg/kg, iv administered as bolus followed by 1 mg/kg/hr, iv administered as 90 mins infusion measured for 0.5 hrs to 25 hrs relative to 40 to 120 ng/kg of isoprenaline. The format is functional, organism-based. The procedure, abridged:
as §2

The target in assay [9] is T3, Beta-2 adrenergic receptor. Kind of assay: Displacement of [3H]-CGP12177 from human beta2 adrenoceptor expressed in CHOK1 cells after 2 hrs by scintillation counting analysis. The format is cell-based. The settings on record: for inhibition: CHO-K1.
In assay [10] the test system is Rattus norvegicus. Kind of assay: Partial agonist activity at beta1 adrenoceptor in conscious free moving Sprague-Dawley rat model assessed as increase in heart rate at 2 mg/kg, iv bolus followed by 1 mg/kg/hr, iv infusion for 90 mins measured for 0.5 hrs to 25 hrs relative to 120 ng/kg of isoprenaline. It counts as functional. In outline:
as §2

The target in assay [11] is T2, Beta-3 adrenergic receptor. Kind of assay: Agonist activity at human beta3 adrenoceptor expressed in CHOK1 cells assessed as induction of [3H]cAMP accumulation after 5 hrs relative to isoprenaline. The format is functional, cell-based. Conditions: CHO-K1.
Target sequence in this assay (P13945 whole entry, looked up): as the sequence (P13945 whole entry, looked up) above
Assay [12] deals with T2, Beta-3 adrenergic receptor. Kind of assay: Agonist activity at human beta3 adrenoceptor expressed in CHOK1 cells assessed as induction of [3H]cAMP accumulation at 100 uM after 5 hrs relative to isoprenaline. It counts as functional, cell-based. Conditions: CHO-K1. In outline:
as §1
Target sequence in this assay (P13945 whole entry, looked up): as above

In the case of `O=C(NCCNCC(O)COc1ccc(OCCOC2CCCC2)cc1)Nc1ccc(O)cc1` (centres undefined), the Kd is 0.00741 µM in assay [1], greater than 10 µM in [4] (read-out: Kd), 0.00282 µM in assay [5] and 1.45 µM in assay [6] (read-out: pKd (converted)). In addition, in the assay on CHO-K1, the Selectivity ratio was 478. Moreover, the Activity in [2] stood at 4%. Also, the EC50 in assay [3] is 0.00363 µM.
As to `O=C(NCCNCC(O)COc1ccc(OCCOC2CCCC2)cc1)Nc1ccccc1Br` (centres undefined), the Selectivity ratio in the assay with CHO-K1 is 10.
`O=C(NCCNCC(O)COc1ccc(OCCOCC2CC2)cc1)Nc1ccc(O)cc1` (centres undefined) [listing 1 of 2 here]: in assay [2], the Activity amounted to 12.5%. For the same compound, the result in the assay on Rattus norvegicus [7] was inactive. Further, the inhibition result in the assay on Rattus norvegicus [8] was “Active”. The inhibition result in assay [9] was “inactive”.
Consider `O=C(NCCNCC(O)COc1ccc(OCCOCC2CC2)cc1)Nc1ccc(O)cc1` (centres undefined) [listing 2 of 2 here], for which the Kd in assay [1] was 0.0324 µM; in assay [4] (read-out: Kd), greater than 10 µM; in [5] it was 0.0178 µM; in assay [6] (read-out: pKd (converted)), 7.08 µM. In addition, in assay [3], the EC50 was 0.00977 µM.
As for `O=C(NCCNCC(O)COc1ccc(OCCOC2CCCC2)cc1)Nc1cccc(O)c1` (centres undefined), in the assay on CHO-K1, the Selectivity ratio came to 110.
For the compound `O=C(NCCNCC(O)COc1ccc(OCCOC2CCCC2)cc1)Nc1cccc(C(F)(F)F)c1` (centres undefined), the Selectivity ratio in the assay with CHO-K1 is 81.
Consider `O=C(NCCNCC(O)COc1ccc(OCCOC2CCCC2)cc1)Nc1cccc(Cl)c1` (centres undefined), for which the Kd in assay [1] is 0.00617 µM; in assay [4] (read-out: pKd (converted)), 6.03 µM; in assay [9], 2.04 µM; in assay [5], 0.00148 µM; in assay [6] (read-out: pKd (converted)), 0.794 µM. In addition, the Selectivity ratio in the assay with CHO-K1 was determined as 331. Also, the Activity in assay [2] amounted to 2%. In addition, the concentration giving a half-maximal response (EC50) in assay [3] is 0.00302 µM.
On to `Cc1ccccc1NC(=O)NCCNCC(O)COc1ccc(OCCOC2CCCC2)cc1` (centres undefined), for which the Selectivity ratio in the assay on CHO-K1 came out at 11.
Same read-out and setting: the same measure for `O=C(NCCNCC(O)COc1ccc(OCCOC2CCCC2)cc1)Nc1ccccc1C(F)(F)F` (centres undefined): 13.
Consider `N#Cc1cc(OCCOCC2CC2)ccc1OCC(O)CNCCNC(=O)Nc1ccc(O)cc1` (centres undefined) [LK-204545], for which, in [2], the Activity came out at 8.6%. In addition, the values for the Kd in assay [4] (read-out: Kd), in [9] and in assay [6] (read-out: pKd (converted)) were greater than 10 µM, 5.13 µM and 2.88 µM, respectively.
For `O=C(NCCNCC(O)COc1ccc(OCCOC2CCCC2)cc1)Nc1ccccc1` (centres undefined), the Kd in [1] was 0.0123 µM; in assay [4] (read-out: Kd) it was greater than 10 µM; in [9], 2.63 µM; in assay [5], 0.00347 µM; in [6] (read-out: pKd (converted)), 1.2 µM. Also, in the assay with CHO-K1, the Selectivity ratio was 213. Moreover, the Activity in assay [2] was determined as 4%. For the same compound, the EC50 in [3] was 0.00447 µM.
As for `CCOCCOc1ccc(OCC(O)CNCCNC(=O)Nc2ccc(O)cc2)cc1` (centres undefined), the Kd was 0.0912 µM in [1], greater than 10 µM in assay [4] (read-out: Kd), 0.0269 µM in [5] and greater than 10 µM in [6] (read-out: Kd). The Activity in assay [2] amounted to 1.3%. Further, in assay [3], the EC50 is 0.0229 µM. The inhibition entry in assay [9] was “inactive”.
For `COc1ccc(NC(=O)NCCNCC(O)COc2ccc(OCCOC3CCCC3)cc2)cc1` (centres undefined), the Selectivity ratio with CHO-K1 is 87.
For `COc1cccc(NC(=O)NCCNCC(O)COc2ccc(OCCOC3CCCC3)cc2)c1` (centres undefined), the Selectivity ratio with CHO-K1 turned out to be 51.
Consider `O=C(NCCNCC(O)COc1ccc(OCCOC2CCCC2)cc1)Nc1cccc(F)c1` (centres undefined), for which the Selectivity ratio with CHO-K1 worked out at 43.
The same measure, in the same setting: for `Cc1cccc(NC(=O)NCCNCC(O)COc2ccc(OCCOC3CCCC3)cc2)c1` (centres undefined) the value was 96.
For the compound `O=C(NCCNCC(O)COc1ccc(OCCOC2CCCC2)cc1)Nc1ccc(F)cc1` (centres undefined), the Selectivity ratio in the assay with CHO-K1 amounted to 60.
The same measure, in the same setting: the same measure for `O=C(NCCNCC(O)COc1ccc(OCCOC2CCCC2)cc1)Nc1ccc(Cl)cc1` (centres undefined): 110.
`Cl.O=C(NCCNCC(O)COc1ccc(OCCOCC2CC2)cc1)Nc1ccc(O)cc1` (centres undefined): the Activity in the assay with Rattus norvegicus [10] was 44%.
For `O=C(NCCNCC(O)COc1ccc(OCCOC2CCCC2)cc1)Nc1ccccc1F` (centres undefined), the Selectivity ratio in the assay on CHO-K1 amounted to 76.
Regarding `COc1ccccc1NC(=O)NCCNCC(O)COc1ccc(OCCOC2CCCC2)cc1` (centres undefined), the Selectivity ratio in the assay on CHO-K1 was found to be 12.
On to `CC(C)NCC(O)c1ccc(N)c(C#N)c1` (centres undefined), for which, in [11], the Activity was 89.6%.
On to `O=C(NCCNCC(O)COc1ccc(OCCOC2CCCC2)cc1)Nc1ccc(C(F)(F)F)cc1` (centres undefined), for which the Selectivity ratio in the assay with CHO-K1 was determined as 87.
Regarding `O=C(NCCNCC(O)COc1ccc(OCCOC2CCCC2)cc1)Nc1ccc(Br)cc1` (centres undefined), the Selectivity ratio in the assay on CHO-K1 amounted to 81.
On to `O=C(NCCNCC(O)COc1ccc(OCCOCCc2ccc(F)cc2)cc1)Nc1ccc(O)cc1` (centres undefined), for which, in the assay with CHO-K1, the Selectivity ratio turned out to be 389. Besides, the Activity in assay [2] was 7.9%. For the same compound, the EC50 in assay [3] is 0.00229 µM. The Kd in assay [4] (read-out: pKd (converted)) is 2.63 µM; in [9] it was 1.23 µM; in assay [5], 0.001 µM; in assay [6] (read-out: pKd (converted)), 0.891 µM.
Consider `N#Cc1ccccc1OCC(O)CNCCNC(=O)Nc1ccccc1` (centres undefined), for which, in assay [2], the Activity was 11.7%.
Regarding `O=C(NCCNCC(O)COc1ccc(O)cc1)N1CCOCC1` (centres undefined), the Activity in [12] was 38.3%.
